Assay results: the RNAGym collection of RNA variant scans (doi:10.1126/science.aae0568)
This sample holds only a part of the variants without activity.

B1: tRNA (parent)
chain: GUUCCGUUGGCGUAAUGGUAACGCGUCUCCCUCCUAAGGAGAAGACUGCGGGUUCGAGUCCCGUACGGAACG

Variants of: B1
Test: yeast fitness relative to wild type (ratio to wild type); higher = fitter; tRNA-Arg(CCU), competitive growth, 37 C, YPD
Procedure, shortened: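 A pool of Saccharomyces cerevisiae strains, each with a tRNA-Arg(CCU) gene variant at the native genomic locus, was competed in YPD at 37°C for 24 hours across six parallel replicates. The variants had been chemically synthesised at a 3% per-site mutation rate over 69 sites, and gene amplicons before and after competition were read by 100-nucleotide paired-end sequencing. Darwinian fitness relative to wild type rested on changes in genotype frequencies. Genotypes required ≥ 100 starting reads, and estimates < 0.5 were set to 0.5.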

Going from GUUCCGUUGGCGUAAUGGUAACGCGUCUCCCUCCUAAGGAGAAGAGUGCGGGUUCGAGUCCAGUACGGAACG [C46G C62A] to GUUCCGUUGGCGUAAUGGUAACGCGUCUCCCUCCUAAGGAGAAGACUGUGGGUUCGAGUCCGGUAUGGAACG [C49U C62G C66U], the yeast fitness falls from 0.873 to 0.608.

GUUCCGUUGGCGUAAUGGUAACGCGUCUCCCUCCUAAGGAGAAGACUGAGCGUUCGAGACCCGUACGGAACG [C49A G51C U59A] and GUUCCGUUGGCGUAGUGGUAACGGGUCACCCUCCUAAGGAGAAGACUGCGGCUUCGAGUCCCGUCCGGAACG [A15G C24G U28A G52C A65C] cannot be ordered by yeast fitness: no more than 0.5 for the first, no more than 0.5 for the second.

GUUCCGUUGGCGUAAUGGUAGCGCGUGUCCCUCCUAAGGAGUAGACUGCGGGUUCGAGUCCCGUACGGAACG [A21G C27G A42U] and GUUCCGUUGGCGUAAUGGUAAGGCGUCCACCUCCUAAGGAGCAGACUGCGGGUUCGAGUCCCGUACGGAACG [C22G U28C C29A A42C] cannot be ordered by yeast fitness: no more than 0.5 for the first, no more than 0.5 for the second.

Going from GUUCCGUUGGCGUAAUGGCAACGUGUCUCCCUCCUAAGGAGAAGACUGCGGGUUCGAGUCCCGUACGGAACG [U19C C24U] to GUUCCGUUGGUGUAAUGGUAACGCGUCUCCCUCCUAAGGAGAAGACUGCGGGUUCAAGUCCAGUACGGAACG [C11U G56A C62A], the yeast fitness falls from 0.969 to 0.567.

GUUCCGGUGGCGUAAUGGUAACGCGUGUCCCUCCUAAGGUGAAGACUGGGGGUUCGAGUCCCGUACGGAACG [U7G C27G A40U C49G] and GUUCCGUUGGCGUAAUGGUCACGCGUCUCCCUCCUAAGGAGACGACUGCGGGUUCGAGUCCCGUACGUAACG [A20C A43C G68U] cannot be ordered by yeast fitness: no more than 0.5 for the first, no more than 0.5 for the second.

Compared with GUUCCGUUGGCGUAAUGGUAACGCGUCUCCCGCCUUAGGAGAAGACUGCGGGUUCGAGUCCCGUACGGAACG [U32G A36U], GUACCGUUGGCCUAAUGGUAACGGGUCUCCCUCCUAAGGAGAAGACUGCGGGUUCGAGUCCCGUACGGAACG [U3A G12C C24G] is lower in yeast fitness: 0.697 for the first, no more than 0.5 for the second.

First: GGUCCGUUGGCGUACUCGUAAGGAGUCUCCAUCCUAAGGAGAAGACUGCGGGUUCGAGUCCCGUACCGAACG [U2G A15C G17C C22G C24A C31A G67C]
Second: GUUCCGUUGGCGAAAUGGAAACGCGUCUCCCUCCUAAGGAGUAGACUGCGCGUUCGAGUCCCGUACGGAACG [U13A U19A A42U G51C]
The yeast fitness of the first is higher: 0.579 for the first, no more than 0.5 for the second.

First: GUUCCGUUGGCGUAAUGGUAACGCGUCUCCGUCCUAAGGAGAAGGCUGCGGGUUCGAGUCCCGUACGGAACG [C31G A45G]
Second: GUUCCGUGGGCGUAAUGGUAACGCGUCUCCCUCCUAAGGAGAAGACUGUGGGUUCGAGUCCCGUACGGAACG [U8G C49U]
The yeast fitness of the first is higher: 0.809 for the first, 0.668 for the second.

First: GUUCCGUUGGCAUAAUGGUAACGCGUCUCCCUCCUAAGGAGAAGCCUGGGGGUUCGAGUCCCGUACGGAACG [G12A A45C C49G]
Second: GUUACGUUGGUGUAAUGGUAACGCGUCUCCCACCUAACGAGAAGACAGCGGGGUCGAGUCCCGUACGGAACG [C4A C11U U32A G38C U47A U53G]
The yeast fitness of the first is higher: 0.619 for the first, 0.56 for the second.

First: GUUCCGUUGGUGUAGUGGUAACGCGUCUCCCUCCUAAGGAGAAGACUGCGGGUUCGAGUCCCGUCCGGAACG [C11U A15G A65C]
Second: GUUCCGUUGGCCUAAUGGUUGGGCGUCUCCCUCCUAAGGAGAAGACUGCAGGUUCGAGUCACGUACGGAACG [G12C A20U A21G C22G G50A C61A]
The yeast fitness of the first is higher: 0.713 for the first, no more than 0.5 for the second.

GUUCCGUUGGCGUAAUGGCAACGCGUCUCCCUCCUAAGGAGUAGAUUGCGGGUUGGAGUCCCGUACGGAACG [U19C A42U C46U C55G] and GUUCCGUUGGCGUAAUGGUAACGCGUCUCGCUCCUAAGGAAAAGACUGCGGGUUCGAGUCCCGUGCGGAACG [C30G G41A A65G] cannot be ordered by yeast fitness: no more than 0.5 for the first, no more than 0.5 for the second.

Compared with GUUCCAUUGGCGUAAUGGUAACGCGUCUCCCUCCUAAGGAGAAAAAUGCGGAUUCGAGUCCCGUAUGGAACG [G6A G44A C46A G52A C66U], GAUCCGUUCGCGAAGUGGUAACGCGUCUCCCUACUAUGGAGAAGACUGCCGGUUCGAGUCUCGUACGGUACG [U2A G9C U13A A15G C33A A37U G50C C61U A69U] is lower in yeast fitness: 0.526 for the first, no more than 0.5 for the second.

Going from GUGCCGUCGGCGUAUUGGUAACGCAUCUCCCUCCUAAGGAGAAGACUGAGGGUUCGAGUCCCGUACGGAACG [U3G U8C A15U G25A C49A] to GUUCCGUUGGCGUAAUGGUAACGGGUCUCCCUCCUAAGGAGAAGACUGCGGGUUCGAGACCCGUACGGAACG [C24G U59A], the yeast fitness rises from no more than 0.5 to 0.552.

GUUCCGUCGGCGUAAUGGUAUCGCGUCUCCCUCAUAAGGCGAAGACUGCGGGUUCGAGUCCCGUACAGAACG [U8C A21U C34A A40C G67A] and GUUCCGUAGGCGUAAUGGUAAUGCGUCUCCCUCCUAAGGAGAGGACUGCGGGUUCGAGUCCCGUAAGGAACG [U8A C22U A43G C66A] cannot be ordered by yeast fitness: no more than 0.5 for the first, no more than 0.5 for the second.

Compared with GUUCCGCUGCCGUAAUGGUAACGUGUCUCCCUCCUAAGGAGAAGAUUGCGGGUUCGAGUCCCCUACGGAACG [U7C G10C C24U C46U G63C], GUUUCGUUGGCGCAAUGGUAACGCGUCUCCCUUCUAAGGAGAAGACUGCGGGUUCGAGUCCCGUGCGGAACG [C4U U13C C33U A65G] is higher in yeast fitness: no more than 0.5 for the first, 0.617 for the second.

Going from GUUCCGUUGACGUAAUGGUAACGCGUCUCCCUCCUAAGGAGAAGACUGAGGGUUCGAGUCCCGUACGGAACG [G10A C49A] to GUUCCGUUGGCGUAAUGGUAUCGCGUCUCCCUCCUAAGGCGUAGACUGUCGGUUCGAGUCCCAUAUGGAACG [A21U A40C A42U C49U G50C G63A C66U], the yeast fitness falls from 0.521 to no more than 0.5.

Compared with GUUCCGUUGGAGUAAUGGUAACGCGUCUCCCUUCUAAGGAGAUGACUGCGGGUUCGAGUCCCGUACGGAACG [C11A C33U A43U], GUUCCGUUGGCGUAAUGGUAACGCGUCUCCUUCCUAAGGAGAAGACUGCGGGUUCGAGUCAUGUUCGGAACG [C31U C61A C62U A65U] is lower in yeast fitness: 0.532 for the first, no more than 0.5 for the second.

GCUCCGUUGGCCUAAUGGUAACGCGUCUCCCUCCUAAGGCGAAGACUGCGGGUUCGAGUCCCGUACAGAACG [U2C G12C A40C G67A] and GUUCCGUUGGCGUAAUGGUAAAGGGUCUCCCUCCUGAGCAGAAGACUGCGGGUUCAAGUCCCGUACGGAACG [C22A C24G A36G G39C G56A] cannot be ordered by yeast fitness: no more than 0.5 for the first, no more than 0.5 for the second.

Going from GUUCCGUAGGCGUAAUGGUAACGCGUCACCGUCCUAAGGAGAAAACUGCGCGUUCGAGUCCCGUGCGGAACG [U8A U28A C31G G44A G51C A65G] to GUUCCGUUGGCGUAAUGAUUACGCGUCUCCCUCCUAAGGAGAAGACUGCGGGUUCGAGUCCCGUACGGAACG [G18A A20U], the yeast fitness rises from no more than 0.5 to 0.721.
